# Active and inactive are the calls of the source. No cut-off for these calls is given here.
# How the values were obtained:
# [1] = Plasma clearance in Beagle dog at 5 mg/kg, po and 1 mg/kg, iv; type: ADME, organism-based, Canis lupus familiaris
# Outline: (§1)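 Overnight-fasted animals dosed po in 0.5% methocel or iv in 60% PEG 200; plasma from serial blood samples stored at -10 °C, protein-precipitated with equal volume acetonitrile/0.1% formic acid, analysed by LC/MS/MS with internal standard against spiked blank-plasma standards; Cmax from po data, half-life from iv data.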
# [2] = Plasma clearance in C57BL/6 mouse at 20 mg/kg, po and 5 mg/kg, iv; type: ADME, organism-based; outline: as §1
# [3] = target: T1, Prostaglandin E2 receptor EP4 subtype (Homo sapiens, UniProt P35408); assay: Antagonist activity at human EP4 receptor expressed in HEK293 cells assessed as inhibition of PGE2-induced cAMP accumulation by scintillation proximity assay; type: functional, cell-based
# Outline: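 HEK 293 cells; inhibition of PGE2-induced cAMP accumulation measured, with and without 10% human serum; means of at least three experiments.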
# [4] = target: T2, Prostaglandin E2 receptor EP3 subtype (Rattus norvegicus, UniProt P34980); assay: Displacement of [3H]PGE2 from rat EP3 receptor expressed in HEK293-EBNA cells by scintillation counting; type: cell-based
# T2 sequence (P34980 whole entry): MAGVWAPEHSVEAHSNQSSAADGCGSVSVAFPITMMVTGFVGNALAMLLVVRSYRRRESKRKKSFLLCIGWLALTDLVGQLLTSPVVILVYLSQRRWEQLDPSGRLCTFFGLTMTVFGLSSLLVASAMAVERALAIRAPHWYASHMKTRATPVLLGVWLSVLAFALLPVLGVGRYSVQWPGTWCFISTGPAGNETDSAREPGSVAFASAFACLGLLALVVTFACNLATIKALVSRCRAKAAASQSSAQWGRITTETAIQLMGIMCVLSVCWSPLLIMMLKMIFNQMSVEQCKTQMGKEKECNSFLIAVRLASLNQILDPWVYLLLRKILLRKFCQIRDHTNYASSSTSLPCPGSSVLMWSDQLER
# Outline: (§2)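 Radioligand binding on membranes from HEK 293(EBNA) clonal lines overexpressing each prostanoid receptor, using the respective 3H-prostaglandin or thromboxane ligand; EP4 binding also run with 10% human serum; Ki as means of at least three experiments (rEP2, rEP3 n = 1).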
# Prostacyclin receptor = Prostacyclin receptor (Homo sapiens, UniProt P43119); assay: Displacement of [3H]iloprost from human IP receptor expressed in HEK293-EBNA cells by scintillation counting; type: cell-based; outline: as §2
# Rattus norvegicus [5] = organism: Rattus norvegicus; assay: Analgesic activity against complete Freund's adjuvant-induced Sprague-Dawley rat inflammatory pain assessed as inhibition of chronic paw swelling at plasma concentration of 4 nM after 24 hrs; type: functional, organism-based
# Outline: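 Adjuvant-induced arthritis in rats: CFA injected into primary paw on day 0; oral dosing in 0.5% methocel once daily for 9 days starting day 9; secondary paw swelling measured; plasma levels taken 24 h after final dose; n = 7/group; 1-way ANOVA/Dunnett's vs vehicle.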
# [6] = target: T3, Prostaglandin D2 receptor 2 (Homo sapiens, UniProt Q9Y5Y4); assay: Displacement of [3H]PGD2 from human DP2 receptor expressed in HEK293-EBNA cells by scintillation counting; type: cell-based; outline: as §2
# T3 sequence (Q9Y5Y4 whole entry): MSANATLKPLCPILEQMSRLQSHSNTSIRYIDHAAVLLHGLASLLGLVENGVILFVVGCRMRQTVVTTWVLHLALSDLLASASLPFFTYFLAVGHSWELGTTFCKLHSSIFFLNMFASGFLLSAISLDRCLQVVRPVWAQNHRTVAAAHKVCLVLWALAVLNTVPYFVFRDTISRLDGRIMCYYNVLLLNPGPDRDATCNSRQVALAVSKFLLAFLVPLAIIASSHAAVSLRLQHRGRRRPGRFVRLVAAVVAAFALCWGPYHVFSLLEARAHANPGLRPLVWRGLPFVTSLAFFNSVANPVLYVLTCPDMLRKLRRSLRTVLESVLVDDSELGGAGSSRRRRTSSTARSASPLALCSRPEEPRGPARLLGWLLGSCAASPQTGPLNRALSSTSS
# Rattus norvegicus [7] = assay: Gastrointestinal toxicity in Sprague-Dawley rat assessed as urinary excretion of 51Cr-EDTA at 3 to 30 mg/kg/day, po once daily for 5 days; type: organism-based, Urine; design: route oral; conditions: in vivo, 120 h
# Outline: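 Male SD rats dosed orally once daily in 0.5% methocel (3, 10, 30 mg/kg for 5 days, or 5 mg/kg for 3 days); single oral 51Cr-EDTA given on day 4 or day 2 respectively; urinary 51Cr excretion as GI permeability index; n = 5/group treated, 4 vehicle; 1-way ANOVA/Dunnett's.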
# [8] = Volume of distribution at steady state in Beagle dog at 5 mg/kg, po and 1 mg/kg, iv; type: ADME, organism-based, Canis lupus familiaris; conditions: in vivo, read-out: Vdss; outline: as §1
# [9] = target: T1, Prostaglandin E2 receptor EP4 subtype; assay: Activity at EP4 receptor in human whole blood assessed as blockade of inhibition of TNF-alpha-induced IP10 release; type: functional, tissue-based
# Outline: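 Human whole blood; TNF-alpha-stimulated IP-10 release, suppressed by the selective EP4 agonist L-902688 (used in place of PGE2); antagonism measured as reversal of that suppression; IC50.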
# [10] = Cmax in C57BL/6 mouse at 20 mg/kg, po; type: ADME, organism-based; design: dose 20 mg/kg, route oral; conditions: in vivo; outline: as §1
# [11] = target: T4, Prostaglandin E2 receptor EP1 subtype (Homo sapiens, UniProt P34995); assay: Displacement of [3H]PGE2 from human EP1 receptor expressed in HEK293-EBNA cells by scintillation counting; type: cell-based; outline: as §2
# T4 sequence (P34995 whole entry): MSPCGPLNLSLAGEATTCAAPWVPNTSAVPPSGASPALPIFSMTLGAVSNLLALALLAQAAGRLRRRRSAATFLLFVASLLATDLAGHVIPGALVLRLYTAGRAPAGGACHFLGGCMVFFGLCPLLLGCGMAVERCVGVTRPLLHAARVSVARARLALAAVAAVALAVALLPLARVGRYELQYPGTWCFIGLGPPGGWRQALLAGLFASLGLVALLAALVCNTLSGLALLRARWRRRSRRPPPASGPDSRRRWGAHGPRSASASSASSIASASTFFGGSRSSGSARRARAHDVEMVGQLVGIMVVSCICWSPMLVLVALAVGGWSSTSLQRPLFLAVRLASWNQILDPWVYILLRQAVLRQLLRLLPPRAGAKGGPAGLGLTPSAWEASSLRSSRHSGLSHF
# [12] = Volume of distribution at steady state in C57BL/6 mouse at 20 mg/kg, po and 5 mg/kg, iv; type: ADME, organism-based; conditions: in vivo, read-out: Vdss; outline: as §1
# [13] = target: T1, Prostaglandin E2 receptor EP4 subtype; assay: Antagonist activity at human EP4 receptor expressed in HEK293 cells assessed as inhibition of PGE2-induced cAMP accumulation by scintillation proximity assay in presence of 10% human serum; type: functional, cell-based
# Outline: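 Functional EP4 assay in the same HEK 293(EBNA) clonal line overexpressing human EP4; inhibition of PGE2-induced cAMP accumulation, run in presence of 10% human serum to gauge serum protein binding; IC50 values are means of at least three experiments.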
# T1 sequence (P35408 whole entry): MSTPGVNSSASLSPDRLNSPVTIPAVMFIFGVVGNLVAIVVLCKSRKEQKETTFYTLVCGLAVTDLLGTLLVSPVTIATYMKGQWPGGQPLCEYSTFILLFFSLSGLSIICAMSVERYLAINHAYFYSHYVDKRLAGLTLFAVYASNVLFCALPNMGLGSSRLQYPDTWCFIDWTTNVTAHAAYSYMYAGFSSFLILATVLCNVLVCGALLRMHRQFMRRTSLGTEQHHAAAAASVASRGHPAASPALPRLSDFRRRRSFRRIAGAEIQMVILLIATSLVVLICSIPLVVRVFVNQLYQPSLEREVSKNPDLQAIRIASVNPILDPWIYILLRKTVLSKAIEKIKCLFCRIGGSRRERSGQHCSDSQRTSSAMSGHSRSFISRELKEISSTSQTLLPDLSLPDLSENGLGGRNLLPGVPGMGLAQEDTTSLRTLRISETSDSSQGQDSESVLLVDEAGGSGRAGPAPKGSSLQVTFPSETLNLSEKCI
# Sequence of Prostacyclin receptor (P43119 whole entry): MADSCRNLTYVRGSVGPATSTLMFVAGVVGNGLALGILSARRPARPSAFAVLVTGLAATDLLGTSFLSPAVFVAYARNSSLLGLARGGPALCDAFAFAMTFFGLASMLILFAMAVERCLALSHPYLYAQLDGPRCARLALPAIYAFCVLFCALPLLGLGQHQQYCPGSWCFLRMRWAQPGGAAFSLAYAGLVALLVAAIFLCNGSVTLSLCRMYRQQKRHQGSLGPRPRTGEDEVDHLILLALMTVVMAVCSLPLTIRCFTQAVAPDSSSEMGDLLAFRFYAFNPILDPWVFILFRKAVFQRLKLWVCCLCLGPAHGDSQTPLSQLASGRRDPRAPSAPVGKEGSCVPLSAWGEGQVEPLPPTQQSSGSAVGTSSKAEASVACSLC
smiles,measurement,setting,value
Cc1sc(C)c(C(=O)NC2(c3ccc(C(=O)O)cc3)CC2)c1Cc1ccc(C(F)(F)F)cc1,clearance,[1],3.2 mL/min/kg
same,clearance,[2],23 mL/min/kg
same,IC50,[3],2.5 nM
same,Ki,[4],3.3 µM
same,Ki,Prostacyclin receptor,> 22 µM
same,Activity,Rattus norvegicus [5],Active
same,Ki,[6],> 21 µM
same,Activity,Rattus norvegicus [7],Non-toxic
same,Vd,[8],0.91 L/kg
same,IC50,[9],11 nM
same,Cmax,[10],1400 nM
same,Ki,[11],> 5.6 µM
same,Vd,[12],7.6 L/kg
same,IC50,[13],2.9 nM
